Published values gathered from unrelated publications.
Each line is one published result; the experiments were not run side by side.
PFF0160c: Dihydroorotate dehydrogenase (quinone), mitochondrial (PFF0160c, Plasmodium falciparum, UniProt Q08210)
OPRK1: Kappa-type opioid receptor (OPRK1, Homo sapiens, UniProt P41145)
CNR1: Cannabinoid receptor 1 (CNR1, Homo sapiens, UniProt P21554)

| SMILES | target | assay | conditions | endpoint | result |
| --- | --- | --- | --- | --- | --- |
| CNC(=O)c1ccc(-c2cnn3ccc(C(=O)N(C)c4ccc(Cl)c(C(=O)OC)c4)cc23)cc1 | Serine/threonine-protein kinase WNK1 (WNK1, Homo sapiens, UniProt Q9H4A3) | enzyme activity, inhibitor | – | IC50 | > 30000 nM |
| Cn1nc2c(=O)n(C3CC3)ncc2c1[C@](O)(c1ccc(C(F)(F)F)c(Cl)c1)C(F)(F)F | PFF0160c | enzyme activity, inhibitor | – | IC50 | 7.94 nM |
| O=C(N[C@H]1CC[C@@]2(O)[C@H]3Cc4ccc(O)c5c4[C@@]2(CCN3CC2CC2)[C@H]1O5)c1ccc(C(F)(F)F)s1 | OPRK1 | ligand displacement, radioligand | cell membranes | Ki | 2.47 nM |
| Cc1nn(C2CC2)c(=O)c2nn(C)c(Cc3ccc(C(F)(F)F)c(C#N)c3)c12 | PFF0160c | enzyme activity, inhibitor | – | IC50 | 200 nM |
| NC(=O)c1ccc(C(=O)N[C@H]2CC[C@@]3(O)[C@H]4Cc5ccc(O)c6c5[C@@]3(CCN4CC3CC3)[C@H]2O6)s1 | OPRK1 | ligand displacement, radioligand | cell membranes | Ki | 1.91 nM |
| CCCCCn1c(O)c(N=NC(=O)c2ccccc2)c2ccccc21 | CNR1 | ligand displacement, radioligand | cell membranes | Ki | 1560 nM |
| CC(=O)S(=O)(=O)c1ccc(C(=O)N[C@H]2CC[C@@]3(O)[C@H]4Cc5ccc(O)c6c5[C@@]3(CCN4CC3CC3)[C@H]2O6)s1 | OPRK1 | ligand displacement, radioligand | cell membranes | Ki | 1.64 nM |
| CCCCCCn1c(O)c(N=NC(=O)c2ccccc2)c2ccccc21 | CNR1 | ligand displacement, radioligand | cell membranes | Ki | 1150 nM |
| CC[C@@](O)(c1ccc(F)c(Cl)c1)c1c2ccn(C3CC3)c(=O)c2nn1C | PFF0160c | enzyme activity, inhibitor | – | IC50 | 6.31 nM |
| COC(=O)[C@@H](NC(=O)c1nn(Cc2ccc(F)cc2)c2ccccc12)C(C)C | CNR1 | β-arrestin recruitment, agonist | – | EC50 | 20 nM |
| CCNC(=O)c1nn(C)c(Cc2ccc(C(F)(F)F)nc2)c1C | PFF0160c | enzyme activity, inhibitor | – | IC50 | 5200 nM |
| CCCCCc1cc(O)c2c(c1)OC(C)(C)c1ccc(C)cc1-2 | CNR1 | cell-free assay | – | Ki | 285 nM |
| N#Cc1ccc(C(=O)N[C@H]2CC[C@@]3(O)[C@H]4Cc5ccc(O)c6c5[C@@]3(CCN4CC3CC3)[C@H]2O6)s1 | OPRK1 | ligand displacement, radioligand | cell membranes | Ki | 3.61 nM |
| Cn1nc2c(=O)n(C3CC3)cnc2c1[C@@](O)(c1cnc(C(F)(F)F)c(Cl)c1)C(F)(F)F | PFF0160c | enzyme activity, inhibitor | – | IC50 | 5010 nM |
| C=CCCCn1c(O)c(N=NC(=O)c2ccccc2)c2ccccc21 | CNR1 | β-arrestin recruitment, agonist | – | EC50 | 1040 nM |
